According to PMC3374877 (Chembiochem, 2011):
“Also recorded” adds a separate entry of the source. Bridges are numbered along the chain shown (N, C = ends). Where no end group is shown, it is not given here.

What was measured:
[1] = test system: TLR4 (RAW 264.7 macrophage cells); assay: Nitric oxide production in RAW 264.7 macrophages, LPS-induced TLR4 activation; format: cell-based; conditions: 50 μM peptide, LPS 50 ng/ml
Summary of the method: (§1)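 RAW 264.7 macrophages were stimulated with the TLR-specific ligand in the presence or absence of 50 μM peptide. Nitric oxide production was the read-out of pathway activation.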

[2] = target: extracellular construct (a.a. 1–632) of human TLR4 (Homo sapiens, UniProt O00206); format: binding; conditions: fluorescence polarization
[3] = test system: TLR1/TLR2 (RAW 264.7 macrophage cells); format: cell-based; conditions: 50 μM peptide, Pam3CSK4 250 ng/ml
Summary of the method: as §1

[4] = test system: TLR2/TLR6 (RAW 264.7 macrophage cells); format: cell-based; conditions: 50 μM peptide, PGN 50 μg/ml
Summary of the method: as §1

[5] = test system: rats subjected to CCI of the sciatic nerve; assay: Chronic constriction injury; format: in vivo; conditions: rat CCI; intrathecal; summary in words
Summary of the method: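 Rats underwent chronic constriction injury and were tested at baseline, then on days 4 and 11 after surgery to confirm allodynia. After a pre-drug assessment, peptide was delivered intrathecally into the peri-spinal cerebrospinal fluid by the lumbar approach, at approximately 250 μM final in the intrathecal space. Vehicle was saline. Allodynia was reassessed 1, 3 and 24 h after injection.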

HEK 293 cells = assay: Cytotoxicity, trypan blue staining, HEK 293 cells; format: cell-based
BV2 cells = assay: Cytotoxicity, trypan blue staining, BV2 cells; format: cell-based
RAW 264.7 cells = assay: Cytotoxicity, trypan blue staining, RAW 264.7 cells; format: cell-based
whole human blood = assay: Haemolysis in whole human blood; format: cell-based; conditions: concentrations up to 500 μM
rats = assay: Behavioural observation after peptide injection; format: in vivo, rat; conditions: rats of the CCI test; intrathecal injection of peptide stock solutions
TLR4/MD2 complex = conditions: previously reported; cited from earlier work
TLR4 = conditions: read-out: KD of full-length MD2 binding to TLR4; cited from earlier work

Chain of extracellular construct (a.a. 1–632) of human TLR4 (O00206 24-632): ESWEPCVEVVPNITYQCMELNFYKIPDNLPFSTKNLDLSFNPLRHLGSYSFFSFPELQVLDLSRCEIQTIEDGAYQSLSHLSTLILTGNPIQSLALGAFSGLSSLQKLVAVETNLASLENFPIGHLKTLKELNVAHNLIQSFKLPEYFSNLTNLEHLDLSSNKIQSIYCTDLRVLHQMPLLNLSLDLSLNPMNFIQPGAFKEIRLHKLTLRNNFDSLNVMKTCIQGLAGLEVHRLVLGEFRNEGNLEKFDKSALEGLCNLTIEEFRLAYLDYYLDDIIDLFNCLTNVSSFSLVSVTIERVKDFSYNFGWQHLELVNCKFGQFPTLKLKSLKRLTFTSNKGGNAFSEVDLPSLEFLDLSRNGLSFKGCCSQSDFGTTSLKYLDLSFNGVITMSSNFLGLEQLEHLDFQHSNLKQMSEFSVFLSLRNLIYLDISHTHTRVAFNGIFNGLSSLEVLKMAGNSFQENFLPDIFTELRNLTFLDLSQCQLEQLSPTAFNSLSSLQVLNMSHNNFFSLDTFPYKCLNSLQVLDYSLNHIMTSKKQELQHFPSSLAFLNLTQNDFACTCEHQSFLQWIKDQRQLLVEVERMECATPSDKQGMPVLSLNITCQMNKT

| Substance | inhibition of TLR4 signalling (NO production) [1] | binding activity toward TLR4 (change in polarization) ([2]; TLR4 titrated, in words) | maximum polarization value ([2]; plateau upon addition of TLR4) | inhibition of TLR1/2 signalling (NO production) [3] | inhibition of TLR2/TLR6 signalling (NO production) [4] | suppression of neuropathic pain in vivo (summary statement) [5] | cytotoxicity (HEK 293 cells) | cytotoxicity (BV2 cells) | cytotoxicity (RAW 264.7 cells) | haemolysis (whole human blood) | abnormal behaviours after injection (rats) | inhibition of TLR4 signalling, LPS antagonism (TLR4/MD2 complex) | Kd (TLR4) [nM] |
| --- | --- | --- | --- | --- | --- | --- | --- | --- | --- | --- | --- | --- | --- |
| CRGSAAAYSFCAALAGA (disulfide 1-11 (inferred)) [MD2-III] | no inhibition on the TLR4 signaling; also recorded: no inhibitory effect on the TLR4 signaling | – | – | – | – | – | – | – | – | – | – | – | – |
| CRGSDDDYSFCRALKGE (disulfide 1-11 (inferred)) [MD2-I] | significant reduced signals of LPS-induced TLR4 activation; also recorded: selectively inhibits the NO production induced by LPS | robust increase | approximately 0.25 | negligible inhibitory effects; also recorded: without affecting other homologous TLRs | negligible inhibitory effects; also recorded: without affecting other homologous TLRs | moderate potency in an animal model; also recorded: able to suppress neuropathic pain in animal models; also recorded: could suppress neuropathic pain in vivo | little cytotoxicity | little cytotoxicity | little cytotoxicity | does not induce haemolysis | no abnormal behaviours were observed | abolishes TLR4 signalling by antagonizing its native ligand, lipopolysaccharide (LPS), binding to the TLR4/MD2 complex | – |
| full-length MD2: myeloid differentiation factor 2, accessory protein required for TLR4 activation | – | – | – | – | – | – | – | – | – | – | – | – | 12 |
